Laboratory results reported in ChEMBL document CHEMBL4011638, “Semisynthetic Flavone-Derived Antimicrobials with Therapeutic Potential against Methicillin-Resistant Staphylococcus aureus (MRSA)” (J Med Chem, 2017).
Converted amounts (≈) assume the structure as drawn. The source made the active and inactive calls. The calls are words filed in the database; no cut-off is given here.

Columns and labels:
Staphylococcus aureus [1] = experiment: Ratio of MIC for Staphylococcus aureus ATCC 29213 after […] passages to MIC for Staphylococcus aureus ATCC 29213; type: functional
How it was run: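 Serial passage. Initial MIC was determined against S. aureus ATCC29213 by broth microdilution. Bacteria from duplicate tubes at 0.5× MIC were diluted to ~5 × 10^5 CFU/mL for the next MIC round. Each round was incubated at 35 °C for 24 h and the fold increase in MIC recorded. Gatifloxacin and norfloxacin served as comparators. Repeated for 17 passages, biological replicates.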

Staphylococcus aureus [2] = experiment: Antibacterial activity against methicillin-resistant Staphylococcus aureus DM 9808R after 24 hrs by broth microdilution method; type: functional
How it was run: (§1)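 Broth microdilution per CLSI in cation-adjusted Mueller−Hinton broth, in tubes. Compounds dissolved in H2O or DMF, then diluted in PBS to 1000 μg/mL stocks. Serial 2-fold dilutions were made, with final DMF 2.5%. Organisms were grown on TSA at 35 °C for 20 h and adjusted to ~5× 10^5 CFU/mL. Tubes were incubated at 35 °C for 24 h. MIC was the lowest concentration with no visible growth versus control. Biological replicates.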

Staphylococcus aureus [3] = experiment: Antibacterial activity against Staphylococcus aureus DM4001R after 24 hrs by broth microdilution method; type: functional; how it was run: as §1
Staphylococcus aureus [4] = experiment: Antibacterial activity against methicillin-resistant Staphylococcus aureus DM 21455 after 24 hrs by broth microdilution method; type: functional; conditions: DM 21455, 24 h; how it was run: as §1
Bacillus cereus = experiment: Antibacterial activity against Bacillus cereus ATCC 11778 after 24 hrs by broth microdilution method; type: functional; conditions: ATCC 11778, 24 h
How it was run: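 MIC by CLSI broth microdilution in cation-adjusted Mueller–Hinton broth, tubes. Compounds in H2O or DMF, diluted in PBS to 1000 μg/mL stocks, then serial 2-fold dilutions (final DMF 2.5%). Inoculum ~5×10^5 CFU/mL from TSA plates grown 35 °C 20 h. Incubation 35 °C 24 h; MIC = no visible growth vs control. Biological replicates.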

Staphylococcus aureus [5] = experiment: Antibacterial activity against methicillin-sensitive Staphylococcus aureus DM4583R after 24 hrs by broth microdilution method; type: functional; how it was run: as §1
Staphylococcus aureus [6] = experiment: Antibacterial activity against methicillin-sensitive Staphylococcus aureus DM4400R after 24 hrs by broth microdilution method; type: functional; how it was run: as §1
Staphylococcus aureus [7] = experiment: Antibacterial activity against methicillin-sensitive Staphylococcus aureus DM4299 after 24 hrs by broth microdilution method; type: functional; conditions: DM4299, 24 h; how it was run: as §1
Staphylococcus aureus [8] = experiment: Antibacterial activity against methicillin-sensitive Staphylococcus aureus ATCC 29213 after 24 hrs by broth microdilution method; type: functional; conditions: ATCC 29213, 24 h; how it was run: as §1
Staphylococcus aureus [9] = experiment: Antibacterial activity against methicillin-sensitive Staphylococcus aureus ATCC 6538 after 24 hrs by broth microdilution method; type: functional; conditions: ATCC 6538, 24 h; how it was run: as §1
Staphylococcus aureus [10] = experiment: Antibacterial activity against methicillin-sensitive Staphylococcus aureus ATCC 29737 after 24 hrs by broth microdilution method; type: functional; conditions: ATCC 29737, 24 h; how it was run: as §1
Staphylococcus aureus [11] = experiment: Antibacterial activity against methicillin-resistant Staphylococcus aureus DB6506 after 24 hrs by broth microdilution method; type: functional; conditions: DB6506, 24 h; how it was run: as §1
Staphylococcus aureus [12] = experiment: Antibacterial activity against methicillin-resistant Staphylococcus aureus DB68004 after 24 hrs by broth microdilution method; type: functional; conditions: DB68004, 24 h; how it was run: as §1
Staphylococcus aureus [13] = experiment: Antibacterial activity against methicillin-resistant Staphylococcus aureus DB57964 after 24 hrs by broth microdilution method; type: functional; conditions: DB57964, 24 h; how it was run: as §1
Staphylococcus aureus [14] = experiment: Antibacterial activity against methicillin-resistant Staphylococcus aureus ATCC 43300 after 24 hrs by broth microdilution method; type: functional; conditions: ATCC 43300, 24 h; how it was run: as §1
Staphylococcus aureus [15] = experiment: Antibacterial activity against methicillin-resistant Staphylococcus aureus ATCC 700699 after 24 hrs by broth microdilution method; type: functional; conditions: ATCC 700699, 24 h; how it was run: as §1
Staphylococcus aureus [16] = experiment: Antibacterial activity against methicillin-resistant Staphylococcus aureus BAA-38 after 24 hrs by broth microdilution method; type: functional; conditions: BAA-38, 24 h; how it was run: as §1
[17] = Ratio of HC50 for New Zealand white rabbit RBC to MIC for methicillin-sensitive Staphylococcus aureus DM4583R
How it was run: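 HC50 measured on fresh New Zealand white rabbit RBCs, washed three times in PBS, at 4% v/v final. Cells were incubated with 2-fold serial dilutions (DMF final 0.5%) at 37 °C for 1 h, then centrifuged. Supernatant absorbance was read at 576 nm, with PBS as 0% and 2% Triton X-100 as 100% lysis. HC50 is the concentration lysing 50% of cells, divided by MIC from broth microdilution.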

Staphylococcus aureus [18] = experiment: Induction of plasma membrane permeability in methicillin-resistant Staphylococcus aureus DM9808R assessed as increase in fluorescence intensity at 12.5 ug/ml measured every 1 sec for 50 mins by SYTOX green dye based fluorimetric assay; type: functional
How it was run: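 Exponential-phase MRSA DM9808R grown on TSA, washed twice and resuspended in PBS (10 mM, pH 7) to OD600 0.2. Cells were loaded with 0.3 μM SYTOX Green in the dark until fluorescence stabilized. Test samples were then added (final DMF 0.5%). Fluorescence at ex 504/em 523 nm was recorded every 1 s for 50 min. Biological replicates.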

Lipid bilayer = experiment: Membrane permeabilization activity in DOPE/DOPG large unilamellar liposomes assessed as leakage of calcein at 1:4 to 1:8 compound to lipid ratio by fluorescence assay

Compound	MIC (Staphylococcus aureus [2])	MIC (Staphylococcus aureus [3])	MIC (Staphylococcus aureus [4])	MIC (Bacillus cereus)	also measured
COc1c(N2CCNC(C)C2)c(F)cc2c(=O)c(C(=O)O)cn(C3CC3)c12 (stereo not drawn) [GATIFLOXACIN]	–	–	–	–	Ratio (Staphylococcus aureus [1]): 64
CCN(CC)CCCCOc1cc(O)c2c(=O)c(OCCCCN(CC)CC)c(-c3ccc(OC)cc3)oc2c1CC=C(C)C	12.5 µg/mL	25 µg/mL	12.5 µg/mL	6.25 µg/mL	–
COC(=O)[C@H](CCCNC(=N)N)NC(=O)[C@H](CCCNC(=N)N)NC(=O)COc1cc(O)c2c(=O)c(OCC(=O)N[C@@H](CCCNC(=N)N)C(=O)N[C@@H](CCCNC(=N)N)C(=O)OC)c(-c3ccc(OC)cc3)oc2c1CC=C(C)C	5.5 µM	5.5 µM	11 µM	11 µM	–
H-GIGKFLKKAKKFGKAFVKILKK-OH	–	–	–	–	MIC (Staphylococcus aureus [5]): 16 to 64 µg/mL; MIC (Staphylococcus aureus [6]): 16 to 64 µg/mL; MIC (Staphylococcus aureus [7]): 16 to 64 µg/mL; MIC (Staphylococcus aureus [8]): 16 to 64 µg/mL; MIC (Staphylococcus aureus [9]): 16 to 64 µg/mL; MIC (Staphylococcus aureus [10]): 16 to 64 µg/mL; MIC (Staphylococcus aureus [11]): 16 to 64 µg/mL; MIC (Staphylococcus aureus [12]): 16 to 64 µg/mL; MIC (Staphylococcus aureus [13]): 16 to 64 µg/mL; MIC (Staphylococcus aureus [14]): 16 to 64 µg/mL; MIC (Staphylococcus aureus [15]): 16 to 64 µg/mL; MIC (Staphylococcus aureus [16]): 16 to 64 µg/mL; Ratio [17]: 2 to 8
COc1ccc(-c2oc3c(CC=C(C)C)c(OCCBr)cc(O)c3c(=O)c2OCCBr)cc1	10 µM	5 µM	5 µM	5 µM	–
COC(=O)[C@H](CCCCN)NC(=O)COc1cc(O)c2c(=O)c(OCC(=O)N[C@@H](CCCCN)C(=O)OC)c(-c3ccc(OC)cc3)oc2c1CC=C(C)C	32.5 µM	32.5 µM	32.5 µM	32.5 µM	Activity (Staphylococcus aureus [18]): Active; Activity (Lipid bilayer): 30%
COc1ccc(-c2oc3c(CC=C(C)C)c(O)cc(O)c3c(=O)c2O)cc1 [ICARITIN]	50 µg/mL	50 µg/mL	50 µg/mL	136 µM	MIC (Staphylococcus aureus [5]): 50 µg/mL (≈ 136 µM); MIC (Staphylococcus aureus [6]): 50 µg/mL (≈ 136 µM); MIC (Staphylococcus aureus [7]): 50 µg/mL (≈ 136 µM); MIC (Staphylococcus aureus [8]): 50 µg/mL (≈ 136 µM); MIC (Staphylococcus aureus [9]): 50 µg/mL (≈ 136 µM); MIC (Staphylococcus aureus [10]): 50 µg/mL (≈ 136 µM); MIC (Staphylococcus aureus [11]): 50 µg/mL (≈ 136 µM); MIC (Staphylococcus aureus [12]): 50 µg/mL (≈ 136 µM); MIC (Staphylococcus aureus [13]): 50 µg/mL (≈ 136 µM); MIC (Staphylococcus aureus [14]): 50 µg/mL (≈ 136 µM); MIC (Staphylococcus aureus [15]): 50 µg/mL (≈ 136 µM); MIC (Staphylococcus aureus [16]): 50 µg/mL (≈ 136 µM); Ratio [17]: > 8; Activity (Staphylococcus aureus [18]): inactive; Activity (Lipid bilayer): < 5%
COC(=O)[C@H](CCCNC(=N)N)NC(=O)COc1cc(O)c2c(=O)c(O)c(-c3ccc(OC)cc3)oc2c1CC=C(C)C	5.2 µM	5.2 µM	10.4 µM	10.4 µM	–
COc1ccc(-c2oc3c(CC=C(C)C)c(OCC(=O)N[C@@H](CCCNC(=N)N)C(=O)OC(C)(C)C)cc(O)c3c(=O)c2OCC(=O)N[C@@H](CCCNC(=N)N)C(=O)OC(C)(C)C)cc1	3.4 µM	3.4 µM	6.8 µM	3.4 µM	–
COc1ccc(-c2oc3c(CC=C(C)C)c(OCCCCN(C)C)cc(O)c3c(=O)c2OCCCCN(C)C)cc1	12.5 µg/mL	25 µg/mL	12.5 µg/mL	25 µg/mL	–
